Here are results for eight compounds from ChEMBL document CHEMBL1140927, “Discovery of N-(3-fluorophenyl)-1-[(4-([(3S)-3-methyl-1-piperazinyl]methyl)phenyl)acetyl]-4-piperidinamine (GSK962040), the first small molecule motilin receptor agonist clinical candidate” (J Med Chem, 2009).

For orientation: IC50 means the point on the concentration scale where inhibition reaches its midpoint. What is called EC50 is the concentration at which the effect is half-maximal. A word on the half-life: it is how long it takes for the measured level to halve. In general, Tmax refers to the time at which the peak concentration occurs. For orientation: Cmax means the highest concentration seen after dosing. Broadly, the solubility is the dissolved amount per volume that the medium holds.

Data set [1] has as its target T1, Cytochrome P450 3A4 (Homo sapiens, UniProt P08684). The experiment in a line: Inhibition of human CYP3A4 expressed in Escherichia coli using diethoxyfluorescein substrate assessed as decrease in enzyme activity by time dependent inhibition assay. Type of data set: ADME. On the set-up: unit not given here.
Data set [2] concerns the target T1, Cytochrome P450 3A4. In words: Inhibition of human CYP3A4 expressed in Escherichia coli using 7BQ substrate by time dependent inhibition assay. Type of data set: ADME.
Data set [3] has as its target T2, Motilin receptor (Homo sapiens, UniProt O43193). The experiment in a line: Agonist activity at human recombinant motilin receptor expressed in CHO cells assessed as increase in intracellular calcium by FLIPR assay. The data set is classed as functional, cell-based. The procedure, abridged:
(§1)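 CHO-K1 cells stably transfected with human motilin receptor, grown in DMEM/HamF-12 with 10% FBS, 2 mM GlutaMAX, 1 mg/mL Geneticin; seeded 10 000 cells/well, 24 h. Loaded with Fluo 4 (2.5 µM) in Tyrodes with probenecid, 1 h at 37.5 °C. Compound top final 12 µM, 1-in-4 dilutions; fluorescence read over 1 min; max change over baseline, four-parameter logistic fit; intrinsic activity = curve maximum relative to motilin maximum.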
In general terms: Calcium assays in cells follow changes in intracellular calcium, usually with a dye or a luminescent sensor.

The target in data set [4] is T2, Motilin receptor. In words: Intrinsic activity at human recombinant motilin receptor expressed in CHO cells relative to motilin. The data set is classed as cell-based. Put shortly:
as §1

Data set [5] has as its target T1, Cytochrome P450 3A4. In words: Inhibition of human CYP3A4 expressed in Escherichia coli using diethoxyfluorescein substrate by time dependent inhibition assay. Type of data set: ADME.
The subject of data set [6] is Stomach. The experiment in a line: Potentiation of electric field stimulated-rabbit gastric antrum contraction at 0.3 uM. The data set is classed as functional, Oryctolagus cuniculus. Put shortly:
(§2)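 Isolated native rabbit gastric antrum tissue. Cholinergic contractions are evoked by electrical field stimulation (EFS), and compound is added at the stated concentration. The read-out is % potentiation of EFS-evoked contractions, n = 4-8.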

For data set [7], the target named is T1, Cytochrome P450 3A4. The experiment in a line: Inhibition of human CYP3A4 expressed in Escherichia coli using diethoxyfluorescein substrate measured in 25 to 30 mins by time dependent inhibition assay. The data set is classed as ADME.
Data set [8] has as its system Stomach. The experiment in a line: Potentiation of electric field stimulated-rabbit gastric antrum contraction at 3 uM. The data set is classed as functional, Oryctolagus cuniculus. Put shortly: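 Isolated rabbit gastric antrum; cholinergic contractions evoked by electrical field stimulation, compound response expressed as % potentiation of EFS-evoked contraction, n = 4-8.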

Data set [9] in a line: Half life in rabbit gastric antrum native tissue at 3 uM. Type of data set: ADME, tissue-based, Oryctolagus cuniculus, Stomach.
Data set [10] has as its system Stomach. In words: Potentiation of electric field stimulated-rabbit gastric antrum contraction at 1 uM. The data set is classed as functional, Oryctolagus cuniculus. The procedure, abridged: as §2
Data set [11] relates to Stomach. The experiment in a line: Potentiation of electric field stimulated-rabbit gastric antrum contraction at 0.1 uM. Type of data set: functional, Oryctolagus cuniculus. The procedure, abridged:
as §2

Data set [12] deals with T1, Cytochrome P450 3A4. In words: Inhibition of human CYP3A4 expressed in Escherichia coli using diethoxyfluorescein substrate measured in 0 to 5 mins by time dependent inhibition assay. Type of data set: ADME.
The nature of data set [13]: Tmax in Sprague-Dawley rat at 5 mg/kg, po. The conditions noted are these: in vivo. The data set is classed as ADME, organism-based. Also noted: dose 5 mg/kg, route oral. The procedure, abridged: (§3)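 Male Sprague-Dawley rats (n = 3), HCl salt suspended in 1% w/v methylcellulose at 1 mg free base/mL, oral gavage 5 mL/kg for 5 mg free base/kg; serial blood up to 12 h (8 h in a second study); diluted blood analysed by LC/MS/MS, LLQ 5 ng/mL.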

The test system of the next data set is Rattus norvegicus. The experiment in a line: AUC (0 to t) in Sprague-Dawley rat at 5 mg/kg, po. The data set is classed as ADME, organism-based, Plasma. Also noted: dose 5 mg/kg, route oral. The conditions noted are these: in vivo. Put shortly: as §3
A short description of data set [14]: Cmax in Sprague-Dawley rat at 5 mg/kg, po. The conditions noted are these: in vivo. Also noted: dose 5 mg/kg, route oral. The data set is classed as ADME, organism-based. The procedure, abridged: as §3
Data set [15] is described as follows: Aqueous solubility of the compound. Type of data set: physicochemical. The conditions noted are these: aqueous medium.
The target of another data set is T3, Cytochrome P450 1A2 (Homo sapiens, UniProt P05177).
T3 sequence (P05177 whole entry): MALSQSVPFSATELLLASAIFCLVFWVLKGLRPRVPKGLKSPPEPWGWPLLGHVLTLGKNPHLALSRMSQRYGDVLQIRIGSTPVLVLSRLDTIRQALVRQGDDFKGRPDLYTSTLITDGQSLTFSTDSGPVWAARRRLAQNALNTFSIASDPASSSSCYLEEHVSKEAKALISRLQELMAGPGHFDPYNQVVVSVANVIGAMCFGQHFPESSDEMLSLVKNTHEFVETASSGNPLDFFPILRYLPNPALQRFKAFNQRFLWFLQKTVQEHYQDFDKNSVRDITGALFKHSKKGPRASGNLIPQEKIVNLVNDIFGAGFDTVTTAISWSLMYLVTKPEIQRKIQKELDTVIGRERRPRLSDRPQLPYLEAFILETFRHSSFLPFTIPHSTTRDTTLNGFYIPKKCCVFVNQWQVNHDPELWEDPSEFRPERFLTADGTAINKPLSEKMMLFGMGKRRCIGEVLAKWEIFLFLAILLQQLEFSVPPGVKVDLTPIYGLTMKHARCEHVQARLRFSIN
In words: Inhibition of human CYP1A2. Type of data set: ADME.

A further data set deals with Cytochrome P450 2C19 (Homo sapiens, UniProt P33261). The experiment in a line: Inhibition of human CYP2C19. Type of data set: ADME.
The target of the next data set is Cytochrome P450 2D6 (Homo sapiens, UniProt P10635). The experiment in a line: Inhibition of human CYP2D6. The data set is classed as ADME.
In data set [16] the target is Voltage-gated inwardly rectifying potassium channel KCNH2 (Homo sapiens, UniProt Q12809). In words: Binding affinity to human ERG.
For another data set, the target named is Cytochrome P450 2C9 (Homo sapiens, UniProt P11712). The experiment in a line: Inhibition of human CYP2C9. The data set is classed as ADME.
Chain of Cytochrome P450 2C9 (P11712 whole entry): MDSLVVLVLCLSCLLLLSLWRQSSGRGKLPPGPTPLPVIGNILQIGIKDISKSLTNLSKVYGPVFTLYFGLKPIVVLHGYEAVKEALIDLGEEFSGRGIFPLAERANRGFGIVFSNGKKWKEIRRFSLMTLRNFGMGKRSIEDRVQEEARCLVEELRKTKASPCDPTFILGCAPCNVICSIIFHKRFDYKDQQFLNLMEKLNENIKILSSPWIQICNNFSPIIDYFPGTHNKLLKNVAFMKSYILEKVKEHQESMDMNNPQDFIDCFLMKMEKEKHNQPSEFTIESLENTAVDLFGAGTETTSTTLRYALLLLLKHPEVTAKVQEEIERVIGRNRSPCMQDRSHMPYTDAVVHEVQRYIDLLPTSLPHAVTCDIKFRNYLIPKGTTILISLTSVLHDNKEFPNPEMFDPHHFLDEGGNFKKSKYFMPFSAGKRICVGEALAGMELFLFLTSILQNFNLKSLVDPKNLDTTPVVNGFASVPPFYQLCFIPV

T2 sequence (O43193 whole entry): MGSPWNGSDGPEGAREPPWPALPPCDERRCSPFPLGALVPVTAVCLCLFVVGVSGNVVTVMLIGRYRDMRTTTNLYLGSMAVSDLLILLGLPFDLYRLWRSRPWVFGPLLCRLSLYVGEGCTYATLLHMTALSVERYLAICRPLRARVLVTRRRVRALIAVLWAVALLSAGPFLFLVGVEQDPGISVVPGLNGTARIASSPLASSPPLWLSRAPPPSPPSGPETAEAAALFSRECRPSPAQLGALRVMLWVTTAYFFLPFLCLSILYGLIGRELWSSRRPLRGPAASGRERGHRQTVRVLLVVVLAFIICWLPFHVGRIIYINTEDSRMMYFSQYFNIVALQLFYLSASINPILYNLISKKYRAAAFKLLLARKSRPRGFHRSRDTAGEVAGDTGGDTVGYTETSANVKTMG
T1 sequence (P08684 whole entry): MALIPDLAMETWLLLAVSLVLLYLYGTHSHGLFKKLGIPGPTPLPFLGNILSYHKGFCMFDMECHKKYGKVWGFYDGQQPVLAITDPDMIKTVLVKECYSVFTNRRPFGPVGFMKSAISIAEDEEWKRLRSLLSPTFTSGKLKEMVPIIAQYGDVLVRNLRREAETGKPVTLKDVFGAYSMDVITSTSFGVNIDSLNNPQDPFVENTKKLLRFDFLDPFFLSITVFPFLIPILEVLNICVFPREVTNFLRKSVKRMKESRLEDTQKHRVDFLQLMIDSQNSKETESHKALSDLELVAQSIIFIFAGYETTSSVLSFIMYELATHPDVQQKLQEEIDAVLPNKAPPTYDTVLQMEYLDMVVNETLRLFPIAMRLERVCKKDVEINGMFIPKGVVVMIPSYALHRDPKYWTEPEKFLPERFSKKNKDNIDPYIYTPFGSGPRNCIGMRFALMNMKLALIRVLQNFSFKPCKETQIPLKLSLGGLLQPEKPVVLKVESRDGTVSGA
Chain of Cytochrome P450 2C19 (P33261 whole entry): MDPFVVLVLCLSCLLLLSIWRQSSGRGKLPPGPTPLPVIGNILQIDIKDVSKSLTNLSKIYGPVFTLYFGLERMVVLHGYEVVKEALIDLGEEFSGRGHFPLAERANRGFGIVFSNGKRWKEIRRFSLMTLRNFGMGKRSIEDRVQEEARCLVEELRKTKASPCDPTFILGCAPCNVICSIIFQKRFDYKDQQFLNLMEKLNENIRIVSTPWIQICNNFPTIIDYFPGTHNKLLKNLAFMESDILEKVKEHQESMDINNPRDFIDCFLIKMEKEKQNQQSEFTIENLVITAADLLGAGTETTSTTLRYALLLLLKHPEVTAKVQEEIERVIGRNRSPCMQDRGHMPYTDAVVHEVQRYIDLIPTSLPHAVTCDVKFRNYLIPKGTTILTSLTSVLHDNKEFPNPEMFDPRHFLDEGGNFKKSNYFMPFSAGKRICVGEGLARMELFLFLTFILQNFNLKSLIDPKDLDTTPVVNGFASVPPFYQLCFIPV
Chain of Voltage-gated inwardly rectifying potassium channel KCNH2 (Q12809 whole entry): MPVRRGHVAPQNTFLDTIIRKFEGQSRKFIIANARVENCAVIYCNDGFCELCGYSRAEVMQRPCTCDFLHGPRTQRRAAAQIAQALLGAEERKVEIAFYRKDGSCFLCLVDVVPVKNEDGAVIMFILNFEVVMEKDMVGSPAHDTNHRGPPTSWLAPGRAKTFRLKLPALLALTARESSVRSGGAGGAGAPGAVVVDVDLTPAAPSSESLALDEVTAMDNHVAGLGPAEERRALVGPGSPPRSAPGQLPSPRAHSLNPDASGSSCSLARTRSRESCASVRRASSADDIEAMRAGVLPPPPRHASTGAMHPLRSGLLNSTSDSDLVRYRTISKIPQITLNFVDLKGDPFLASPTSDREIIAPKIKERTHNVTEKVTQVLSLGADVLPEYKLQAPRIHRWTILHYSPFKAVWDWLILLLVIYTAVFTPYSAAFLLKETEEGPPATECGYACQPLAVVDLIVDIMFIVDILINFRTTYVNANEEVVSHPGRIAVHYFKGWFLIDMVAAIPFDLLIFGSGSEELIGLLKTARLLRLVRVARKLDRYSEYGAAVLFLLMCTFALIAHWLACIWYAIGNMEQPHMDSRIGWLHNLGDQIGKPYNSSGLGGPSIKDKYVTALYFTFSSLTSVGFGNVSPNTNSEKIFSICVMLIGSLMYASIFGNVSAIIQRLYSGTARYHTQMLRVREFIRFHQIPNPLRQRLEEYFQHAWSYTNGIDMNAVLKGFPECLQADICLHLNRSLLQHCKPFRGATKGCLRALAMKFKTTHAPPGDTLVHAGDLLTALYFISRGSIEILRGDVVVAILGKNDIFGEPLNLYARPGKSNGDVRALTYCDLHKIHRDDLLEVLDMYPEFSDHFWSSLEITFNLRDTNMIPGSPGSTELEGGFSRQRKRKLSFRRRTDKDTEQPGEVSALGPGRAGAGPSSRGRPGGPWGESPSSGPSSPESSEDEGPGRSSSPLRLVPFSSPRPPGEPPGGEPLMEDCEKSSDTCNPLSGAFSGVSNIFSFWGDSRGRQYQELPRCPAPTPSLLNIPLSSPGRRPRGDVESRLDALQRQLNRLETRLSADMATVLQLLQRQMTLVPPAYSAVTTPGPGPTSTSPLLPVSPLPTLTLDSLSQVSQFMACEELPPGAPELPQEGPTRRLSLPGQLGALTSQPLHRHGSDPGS
Chain of Cytochrome P450 2D6 (P10635 whole entry): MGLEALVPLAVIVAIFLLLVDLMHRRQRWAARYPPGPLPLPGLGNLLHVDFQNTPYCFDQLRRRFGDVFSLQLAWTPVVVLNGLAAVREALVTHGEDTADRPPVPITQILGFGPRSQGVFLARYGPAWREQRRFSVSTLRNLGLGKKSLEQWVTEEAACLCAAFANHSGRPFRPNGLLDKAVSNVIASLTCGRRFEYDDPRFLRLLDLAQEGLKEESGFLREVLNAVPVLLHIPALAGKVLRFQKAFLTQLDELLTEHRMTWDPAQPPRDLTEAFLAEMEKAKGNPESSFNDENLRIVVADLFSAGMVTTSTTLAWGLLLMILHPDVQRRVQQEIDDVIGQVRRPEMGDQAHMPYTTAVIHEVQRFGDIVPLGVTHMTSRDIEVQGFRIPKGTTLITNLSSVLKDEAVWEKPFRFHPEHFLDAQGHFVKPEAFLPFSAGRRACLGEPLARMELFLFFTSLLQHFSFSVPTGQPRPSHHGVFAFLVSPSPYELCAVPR

In the case of `C[C@@H]1CN(Cc2ccc(CC(=O)N3CCC(Nc4ccc(F)cc4)CC3)cc2)C[C@H](C)N1`, the Activity at Cytochrome P450 3A4 [1] turned out to be 2.7. In addition, the IC50 at Cytochrome P450 3A4 [2] was 59000 nM; on Cytochrome P450 3A4 [5], 41000 nM. Also, the EC50 at Motilin receptor [3] is 39.8 nM. Moreover, the Intrinsic activity at Motilin receptor [4] came to 0.9.

As to `CC[C@H]1OC(=O)[C@H](C)[C@@H](O[C@H]2C[C@@](C)(OC)[C@@H](O)[C@H](C)O2)[C@H](C)[C@@H](O[C@@H]2O[C@H](C)C[C@H](N(C)C)[C@H]2O)[C@](C)(O)C[C@@H](C)C(=O)[C@H](C)[C@@H](O)[C@]1(C)O` [ERYTHROMYCIN], the Activity was 69% in the data set with Stomach [6], 490% in the data set on Stomach [8], 189% in the data set with Stomach [10] and 14% in the data set on Stomach [11]. Also, the IC50 amounted to 190 nM against Cytochrome P450 3A4 [7] and 1900 nM against Cytochrome P450 3A4 [12]. The same compound had a half-life at 3 µM in data set [9] of 0.4 h. Further, the Intrinsic activity at Motilin receptor [4] is 1.3.

For the compound `C[C@H]1CN(Cc2ccc(CC(=O)N3CCC(Nc4cccc(C#N)c4)CC3)cc2)CCN1`, the Activity in the data set with Stomach [6] stood at 218%; on Cytochrome P450 3A4 [1], 2; in the data set on Stomach [10] it was 462%; in the data set with Stomach [11] it was 98%. Moreover, the Tmax in data set [13] turned out to be 4 h. Moreover, the AUC with Rattus norvegicus turned out to be 2.8 kg·min/L. Also, the figures for the IC50 against Cytochrome P450 3A4 [2] and against Cytochrome P450 3A4 [5] were 58000 nM and 36000 nM, respectively. The EC50 on Motilin receptor [3] is 3.98 nM. The compound further returned a Cmax in [14] of 200 nM. Moreover, on Motilin receptor [4], the Intrinsic activity was determined as 1.1.

`CC(C(=O)N1CCC(Nc2ccc(F)cc2)CC1)c1ccc(CN2C[C@@H](C)N[C@@H](C)C2)cc1` (some centres not stated): on Cytochrome P450 3A4 [1], the Activity was 7.6. Further, the EC50 at Motilin receptor [3] was 31.6 nM. The Intrinsic activity at Motilin receptor [4] came out at 1.1. The compound further displayed an IC50 on Cytochrome P450 3A4 [5] of 8700 nM.

Regarding `C[C@H]1CN(Cc2ccc(CCC(=O)N3CCC(Nc4ccc(F)cc4)CC3)cc2)CCN1`, the EC50 on Motilin receptor [3] is 63.1 nM. Besides, the Intrinsic activity on Motilin receptor [4] worked out at 1.2.

`C[C@H]1CN(Cc2ccc(CC(=O)N3CCC(Nc4cccc(F)c4)CC3)cc2)CCN1.Cl` came in with a solubility in [15] of more than 1 µg/mL.

Turning to `C[C@@H]1CN(Cc2ccc(-c3cccnc3C(=O)N3CCC(Nc4ccc(F)cc4)CC3)cc2)C[C@H](C)N1`, the IC50 was more than 23000 nM against Cytochrome P450 1A2; more than 23000 nM against Cytochrome P450 2C19; more than 23000 nM at Cytochrome P450 2D6; 1400 nM against Cytochrome P450 3A4 [7]; more than 31600 nM in data set [16]; more than 23000 nM against Cytochrome P450 2C9. Moreover, the half-maximal inhibitory concentration (IC50) against Cytochrome P450 3A4 [12] was found to be 20000 nM. Also, in the data set with Stomach [8], the Activity is recorded as 343%. Besides, at Motilin receptor [3], the EC50 is 3.98 nM.

Turning to `C[C@@H]1CN(Cc2ccc(CC(=O)N3CCC(Nc4cccc(F)c4)CC3)cc2)CCN1`, the EC50 at Motilin receptor [3] is 20 nM. Moreover, the Intrinsic activity at Motilin receptor [4] was found to be 0.7.
